Test results taken from ChEMBL document CHEMBL3877338, “Antiparasitic Lead Discovery: Toward Optimization of a Chemotype with Activity Against Multiple Protozoan Parasites” (ACS Med Chem Lett, 2017).
In brackets after ≈: the same amount, converted by molar mass.

Key:
[1] = Cytotoxicity against human HepG2 cells assessed as reduction in cell viability after 48 hrs by MTT assay; type: toxicity, cell-based; conditions: read-out: TC50
Method in brief: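 HepG2 cells in supplemented MEM, 9570/well, plated overnight at 37 °C. Twelve 1.6-fold dilutions in duplicate, 57–10,000 ng/mL, for 48 h; mefloquine plate control. MTT added for 1 h at room temperature in the dark, formazan dissolved in acidified isopropanol, absorbance read. IC50 by sigmoidal variable-slope nonlinear regression.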

Leishmania major = experiment: Antileishmanial activity against luciferase-expressing Leishmania major amastigotes infected in mouse RAW264.7 cells after 96 hrs by luminescence assay; type: functional, cell-based; conditions: RAW264.7, 96 h
Method in brief: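 RAW 264.7 macrophages, 10,000/well, 24 h at 37 °C, then infected overnight with luciferase-expressing L. major promastigotes (100,000/well) and washed three times. Twelve two-fold dilutions in duplicate, final […]–10,000 ng/mL. 96 h at 37 °C, 5% CO2, then luciferin 30 min in the dark and luminescence read. IC50 by sigmoidal variable-slope nonlinear regression.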

[2] = tested on: Trypanosoma brucei brucei; experiment: Antitrypanosomal activity against Trypanosoma brucei brucei 427 bloodstream forms after 48 hrs by presto blue dye based fluorescence assay; type: functional; conditions: Trypanosoma brucei, 427, 48 h
[3] = Cytotoxicity against […] cells assessed as reduction in cell viability after 96 hrs by presto blue assay; type: toxicity; conditions: read-out: TC50
Method in brief: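 NIH 3T3 cells in phenol red-free DMEM with 2% FBS, 5×10^4/well, left 2 h to attach, then exposed to compound 96 h at 37 °C, 5% CO2. PrestoBlue added for 4 h, fluorescence read at ex 530/em 590 nm.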

Trypanosoma cruzi = experiment: Antitrypanosomal activity against Trypanosoma cruzi Tulahuen amastigotes infected in […] cells after 96 hrs by chlorophenol red-beta-D-galactopyranoside based assay; conditions: NIH3T3, 96 h
[4] = Protein binding in human plasma; type: ADME, cell-free
[5] = Lipophilicity, log D of the compound at pH 7.4; type: physicochemical; conditions: buffer
[6] = Thermodynamic aqueous solubility of the compound; type: physicochemical; conditions: buffer; read-out: Therm_solubility
[7] = Intrinsic clearance in human liver microsomes; type: ADME
[8] = Intrinsic clearance in rat hepatocytes assessed per million cells; type: ADME, cell-based, Hepatocyte
[9] = Ratio of drug level in BALB/c mouse brain to plasma at 10 mg/kg, ip administered as single dose at 0.25 hrs post dose by LC-MS/MS analysis; type: ADME, organism-based
Method in brief: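 Female BALB/c mice, 8–12 weeks, single 10 mg/kg i.p. dose (10 mL/kg) in NMP/solutol HS/saline solution. Three mice per time point. Plasma (K2EDTA) and brain collected; brain washed in PBS and homogenized in PBS pH 7.4 to three times its weight. Protein precipitation with acetonitrile, then LC-MS/MS (LLOQ 1.04 ng/mL plasma, 2.08 ng/mL brain). Non-compartmental analysis.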

[10] = Fraction unbound in human plasma; type: ADME, cell-free

SMILES | CC50 at 48 h [1] | EC50 (Leishmania major) | EC50 [2] | CC50 at 96 h [3] | EC50 (Trypanosoma cruzi) | PPB [4] | logD [5] | solubility thermodynamic [6] | CLH [7] | CLH [8] | BPR [9] | Fu [10]
Fc1cccc(COc2ccc(Nc3ncnc4ccc(-c5cccc(N6CCOCC6)c5)cc34)cc2Cl)c1 | > 20 µM | – | – | – | – | – | – | – | – | – | – | –
O=S(=O)(c1ccc(-c2ccc3ncnc(Nc4ccc(OCc5cccc(F)c5)cc4)c3c2)cc1)N1CCOCC1 | > 20 µM | – | – | – | – | – | – | – | – | – | – | –
Cc1cnc(Nc2ccnc3ccc(-c4ccc(S(=O)(=O)N5CCOCC5)cc4)cc23)s1 | > 20 µM | 1.2 µM | 1.6 µM | > 20 µM | 6.1 µM | – | – | – | – | – | – | –
COc1ccc(Nc2ccnc3ccc(-c4ccc(S(=O)(=O)N5CCOCC5)cc4)cc23)cc1C | 9 µM | 5.7 µM | 0.31 µM | 15 µM | 3.6 µM | – | – | – | – | – | – | –
CCOCCOc1ccnc2ccc(-c3ccc(S(=O)(=O)N4CCOCC4)cc3)cc12 | > 20 µM | > 20 µM | 0.71 µM | – | > 20 µM | – | – | – | – | – | – | –
Cc1nnc(Nc2ccnc3ccc(-c4ccc(S(=O)(=O)N5CCOCC5)cc4)cc23)nc1C | > 20 µM | > 20 µM | 3.1 µM | > 20 µM | > 20 µM | – | – | – | – | – | – | –
O=S(=O)(c1ccc(-c2ccc3nccc(Nc4ccncc4)c3c2)cc1)N1CCOCC1 | > 20 µM | > 20 µM | 0.11 µM | > 20 µM | > 20 µM | – | – | – | – | – | – | –
Cc1noc(C)c1Nc1ccnc2ccc(-c3ccc(S(=O)(=O)N4CCOCC4)cc3)cc12 | > 20 µM | > 20 µM | 6.6 µM | > 20 µM | > 20 µM | – | – | – | – | – | – | –
O=S(=O)(c1ccc(-c2ccc3nccc(Nc4ccncn4)c3c2)cc1)N1CCOCC1 | > 20 µM | > 20 µM | 0.024 µM | > 20 µM | > 20 µM | 95.6% | 3.3 | 1.4 µM (≈ 0.627 µg/mL) | 207.5 µL/min/mg | 31.5 µL/min | 0.01 | –
N#Cc1cnc(Nc2ccnc3ccc(-c4ccc(S(=O)(=O)N5CCOCC5)cc4)cc23)cn1 | > 20 µM | > 20 µM | 7.9 µM | > 20 µM | > 20 µM | – | – | – | – | – | – | –
O=S(=O)(c1ccc(-c2ccc3nccc(Nc4cnccn4)c3c2)cc1)N1CCOCC1 | > 20 µM | > 20 µM | > 20 µM | > 20 µM | > 20 µM | – | – | – | – | – | – | –
O=S(=O)(c1ccc(-c2ccc3nccc(Nc4ccccc4)c3c2)cc1)N1CCOCC1 | > 20 µM | 7.1 µM | 0.98 µM | > 20 µM | 6.2 µM | – | – | – | – | – | – | –
Cc1cc(Nc2ccnc3ccc(-c4ccc(S(=O)(=O)N5CCOCC5)cc4)cc23)on1 | > 20 µM | > 20 µM | 1.1 µM | > 20 µM | 7.6 µM | – | – | – | – | – | – | –
Cc1cc(Nc2ccnc3ccc(-c4ccc(S(=O)(=O)N5CCOCC5)cc4)cc23)sn1 | > 20 µM | 4.5 µM | 0.072 µM | > 20 µM | 3.9 µM | – | – | – | – | – | – | –
O=S(=O)(c1ccc(-c2ccc3nccc(Nc4cccnc4)c3c2)cc1)N1CCOCC1 | > 20 µM | > 20 µM | 3.8 µM | > 20 µM | > 20 µM | – | – | – | – | – | – | –
COc1ccc(Nc2ccnc3ccc(-c4ccc(S(=O)(=O)N5CCOCC5)cc4)cc23)cc1Cl | > 20 µM | 5.3 µM | 1.7 µM | > 20 µM | 7.2 µM | – | – | – | – | – | – | –
O=[N+]([O-])c1ccc(Nc2ccnc3ccc(-c4ccc(S(=O)(=O)N5CCOCC5)cc4)cc23)cn1 | > 20 µM | 5.8 µM | 3.2 µM | > 20 µM | > 20 µM | – | – | – | – | – | – | –
O=S(=O)(c1ccc(-c2ccc3nccc(Nc4ccnnc4)c3c2)cc1)N1CCOCC1 | > 20 µM | > 20 µM | > 20 µM | > 20 µM | > 20 µM | – | – | – | – | – | – | –
O=S(=O)(c1ccc(-c2ccc3nccc(Nc4cncs4)c3c2)cc1)N1CCOCC1 | > 20 µM | 5.4 µM | 1.2 µM | > 20 µM | > 20 µM | – | – | – | – | – | – | –
O=S(=O)(c1ccc(-c2ccc3nccc(Nc4ccc(OCc5cccc(F)c5)cc4)c3c2)cc1)N1CCOCC1 | > 5 µM | 1.2 µM | 0.37 µM | – | 2.8 µM | – | – | 2 µM (≈ 1.14 µg/mL) | 98 µL/min/mg | 19 µL/min | – | < 0.1%
O=S(=O)(c1ccc(-c2ccc3nccc(Nc4ncc(Cl)cn4)c3c2)cc1)N1CCOCC1 | > 20 µM | 0.37 µM | 3.8 µM | > 20 µM | > 20 µM | 99.6% | – | 1 µM (≈ 0.482 µg/mL) | – | – | – | –
O=S(=O)(c1ccc(-c2ccc3nccc(Nc4nnc(C5CC5)s4)c3c2)cc1)N1CCOCC1 | > 20 µM | 2 µM | 4.7 µM | > 20 µM | > 20 µM | – | – | – | – | – | – | –
Cc1cnnc(Nc2ccnc3ccc(-c4ccc(S(=O)(=O)N5CCOCC5)cc4)cc23)c1 | > 20 µM | > 20 µM | 2 µM | > 20 µM | > 20 µM | – | – | – | – | – | – | –
O=S(=O)(c1ccc(-c2ccc3nccc(Nc4ccccn4)c3c2)cc1)N1CCOCC1 | > 20 µM | > 20 µM | 4.5 µM | > 20 µM | 16 µM | – | – | – | – | – | – | –
CCc1nnc(Nc2ccnc3ccc(-c4ccc(S(=O)(=O)N5CCOCC5)cc4)cc23)s1 | > 20 µM | 3.1 µM | 4.2 µM | > 20 µM | > 20 µM | – | – | – | – | – | – | –
O=S(=O)(c1ccc(-c2ccc3ncccc3c2)cc1)N1CCOCC1 | > 20 µM | > 20 µM | > 20 µM | > 20 µM | > 20 µM | – | – | – | – | – | – | –
CCn1nccc1Nc1ccnc2ccc(-c3ccc(S(=O)(=O)N4CCOCC4)cc3)cc12 | > 20 µM | > 20 µM | 2.5 µM | > 20 µM | > 20 µM | – | – | – | – | – | – | –
O=S(=O)(c1ccc(-c2ccc3nccc(Nc4ccc5[nH]nnc5c4)c3c2)cc1)N1CCOCC1 | > 20 µM | > 20 µM | 16 µM | > 20 µM | > 20 µM | – | – | – | – | – | – | –
COc1ncc(Nc2ccnc3ccc(-c4ccc(S(=O)(=O)N5CCOCC5)cc4)cc23)cn1 | > 20 µM | > 20 µM | 5.6 µM | > 20 µM | > 20 µM | – | – | – | – | – | – | –
CS(=O)(=O)CCNCc1ccc(-c2ccc3ncnc(Nc4ccc(OCc5cccc(F)c5)c(Cl)c4)c3c2)o1 [LAPATINIB] | > 20 µM | – | – | – | – | – | – | – | – | – | – | –
